High-throughput results from PubChem BioAssay.
Shown are actives, neighbours in structure and some others; about 1.5% of the full set was active somewhere.
HTRA1 inhibitor: inhibitors of human serine peptidase HTRA1 | 340,000 compounds, 0.5% hits | recombinant HTRA1, FP-rhodamine activity-based probe, fluorescence polarization | Q92743 | AID 504803 | inhibition, % at 5.96 µM; in the data active = inhibition above about 36%
Target sequence (Q92743 whole entry, looked up): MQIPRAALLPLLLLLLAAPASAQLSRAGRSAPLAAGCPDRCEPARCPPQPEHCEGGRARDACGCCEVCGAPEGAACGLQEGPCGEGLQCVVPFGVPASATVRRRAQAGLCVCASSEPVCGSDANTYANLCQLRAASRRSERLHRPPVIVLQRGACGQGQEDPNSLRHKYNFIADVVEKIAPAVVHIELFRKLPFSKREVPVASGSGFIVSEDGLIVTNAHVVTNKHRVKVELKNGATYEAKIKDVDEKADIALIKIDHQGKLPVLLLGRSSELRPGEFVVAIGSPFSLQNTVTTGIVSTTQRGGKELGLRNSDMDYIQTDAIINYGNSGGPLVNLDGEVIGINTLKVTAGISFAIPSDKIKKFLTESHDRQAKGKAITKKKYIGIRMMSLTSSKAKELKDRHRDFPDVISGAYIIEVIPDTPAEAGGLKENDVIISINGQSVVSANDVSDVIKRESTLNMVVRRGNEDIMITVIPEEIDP
ABHD4 inh: inhibitors of mouse ABHD4; Q8VD66; purified mABHD4, FP-Rh probe fluorescence polarization; inhibition, % at 8.92 µM; 370,000 compounds, 0.54% hits;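 active = inhibition exceeding the mean over every tested compound plus 3 SD, cut at about 30% in these data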
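assay system = mABHD4 protein | compound dosing = single nominal dose of 8.92 µM, 0.89% DMSO final | read-out basis = percent inhibition of probe binding, normalized to plate controls | schedule = Enzyme–compound pre-incubation 45 min, then probe 60 min, both 25 °C | detection = fluorescence polarization, excitation 525 nm, emission 598 nm, BODIPY TMR filters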
TCR-CD3 inh: human TCR-CD3 binding inhibition | AID 651800 | 360,000 compounds, 0.37% hits | TAMRA-labeled TCR probe fluorescence, biochemical | inhibition, % at 9.4 µM; in the data active = inhibition above about 19%;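 also: recombinant mutant TCR 2C K166C tagged with TAMRA read by polarization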
DAGLB inh: diacylglycerol lipase beta (human) inhibition. AID 504411. inhibition, % at 5.17 µM. 340,000 compounds, 0.059% hits. HEK293T DAGLB membrane lysate, EnzChek fluorogenic substrate; in the data active = inhibition above about 34%
SIAE primary: inhibitors of human sialic acid acetylesterase SIAE; Q9HAT2; SIAE FP-Rh probe binding, fluorescence polarization; inhibition, % at 9.66 µM; 370,000 compounds, 0.69% hits; AID 1053197;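 active = inhibition above a cutoff: mean of compounds within the control limits plus 3 SD of those, cut at about 17% in these data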
HTRA1 conf: confirmation of human HTRA1 inhibitors | inhibition, % at 5.96 µM | shares compounds with HTRA1 inhibitor | recombinant HTRA1, FP-rhodamine activity-based probe, fluorescence polarization | 1,600 compounds, 66% hits;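 active = mean inhibition over three repeats above a set limit taken from the earlier primary screen, cut at about 37% in these data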;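 also: inhibitors block probe binding so polarization drops and inhibition rises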
Hits are given with their value; i = inactive; nt = not tested or not shown.

SMILES	HTRA1 inhibitor	ABHD4 inh	TCR-CD3 inh	DAGLB inh	SIAE primary	HTRA1 conf
COC(=O)CCC(=O)OC1(C)C(=O)C2=CN(CC3CC3)C(c3ccc(OC)cc3)=CC2=C(Br)C1=O (configuration not stated)	50	nt	nt	i	nt	46
Fc1cccc(F)c1/C=N/Nc1ccccn1	i	i	i	i	i	nt
CC(C)(C)c1ccc(OCc2ccc(C(=O)N/N=C/c3ccc(O)c(O)c3)cc2)cc1	45.3	i	i	i	i	81.5
COc1ccc(C2CC(=O)C(c3ccc(C(C)=O)cc3)=CN2Cc2ccccc2)cc1 (configuration not stated)	nt	i	i	nt	i	nt
COc1ccc(NS(=O)(=O)c2cc(N)ccc2N2CCOCC2)cc1	i	i	i	i	i	nt
Oc1c(C(c2ccccc2Cl)N2CCCC2)ccc2cccnc12 (configuration not stated)	i	i	i	i	i	nt
Cc1ccc(C)c(N=Nc2ccc(O)c3ncccc23)c1	52	i	i	i	i	66
COC(=O)[C@]12C[C@H](CC(=O)N3CCN(C(=O)c4ccco4)CC3)C(=O)N(Cc3ccc4c(c3)OCO4)C1=C[C@H](COCc1ccccc1)O[C@@H]2C	nt	i	i	nt	i	nt
CCOC(=O)[C@]12CCCCC/C=C\1N(CCc1ccc(Cl)cc1)C(=O)[C@H]2CC(=O)NCc1ccc(OC)c(OC)c1	nt	i	nt	nt	i	nt
Cc1ccc(NC2=C/C(=N/S(=O)(=O)c3cccs3)c3ccccc3C2=O)cc1	i	i	i	i	i	nt
S=C(N=Nc1ccccc1)NNc1ccccc1	43	i	i	i	i	43
COC(=O)CCC(=O)OC1(C)C(=O)C2=CN(c3ccccc3)C(c3ccc(OC)cc3)=CC2=C(Br)C1=O (configuration not stated)	47	i	i	i	i	48
NS(=O)(=O)c1ccc(N=Nc2ccc(O)c3ncccc23)cc1	52	i	i	i	i	37
Oc1ccc(N=Nc2ccc3c(c2)OCCO3)c2ncccc12	58	i	i	i	i	61
CC(C)(C)NC(=S)Nc1ccc(Nc2ccccc2)cc1	46	i	i	i	i	i
COc1cc(/C=N/Nc2cccc(C)c2)cc(Br)c1O	37.6	i	i	i	i	i
COc1ccc2c(c1)NC(C)(C)C=C2C	46	i	i	i	i	i
O=S1(=O)N[C@H](Cc2ccccc2)COc2cccc(NCCO)c21	nt	i	i	nt	i	nt
CCc1ccc2[nH]c(=O)c(C3C(C#N)=C(N)Oc4c3ccc3cccnc43)cc2c1 (configuration not stated)	81.8	i	i	43.8	i	i
CN1CCN(C2=C(NS(=O)(=O)c3ccccc3)C(=O)c3ccccc3C2=O)CC1	i	nt	nt	i	nt	nt
COc1ccc2c(c1)-c1c(ssc1=S)C(C)(C)N2	38	i	i	36	i	37
O=C(O)c1cccc(Cn2c(Cl)c(/C=N/NC(=O)c3ccccc3)sc2=O)c1	i	i	i	i	i	nt
Cc1[nH][nH]c(=O)c1C(c1ccc(-c2ccc(Cl)c(Cl)c2)o1)c1c(C)[nH][nH]c1=O	40.2	i	i	i	21.0	36.7
C/C(=N\NC(=O)c1cc2ccccc2cc1O)c1ccccn1	51.7	i	i	i	i	i
CCOc1ccc(N=Nc2ccc(O)c3ncccc23)cc1	i	i	i	i	i	nt
SMILES	HTRA1 inhibitor	ABHD4 inh	TCR-CD3 inh	DAGLB inh	SIAE primary	HTRA1 conf
Cc1ccc(S(=O)(=O)NC(=O)ON=Cc2ccc3c(c2)OCO3)cc1	nt	i	i	nt	i	nt
CN1CCCCC(NC(=O)c2cccs2)C1=O (configuration not stated)	nt	i	i	nt	i	nt
Nc1cccc2nc3ccccc3cc12	i	nt	nt	i	nt	nt
C(=N\Nc1nc2ccccc2[nH]1)/c1ccccc1	i	i	i	i	i	nt
CNc1ccc(Br)cc(C(=O)/C=C/c2ccc(OC)cc2)c1=O	45	41	i	i	i	i
CCC(=O)NC(c1ccco1)c1cc(Cl)c2cccnc2c1O (configuration not stated)	55.7	i	i	i	i	63.5
CCNC(=S)N/N=C/c1cn(Cc2ccc(F)cc2)c2ccccc12	i	i	i	i	i	nt
Cc1cccc2cc(-c3ccccc3)c(-c3ccccc3)c[n+]12	56	i	i	i	i	74
c1coc(-c2nc3ccccc3nc2-c2ccco2)c1	52	62	34	i	25	i
O=c1[nH]nc(CNc2ccc(C(F)(F)F)cc2)c2ccccc12	i	i	i	i	i	nt
O=C(COc1ccccc1C(=O)N/N=C\c1ccc(O)c(O)c1)N/N=C/c1ccc(O)c(O)c1	47.2	nt	nt	i	nt	58.6
O=C(CCc1ccccc1)NC(c1cccs1)c1cc(Cl)c2cccnc2c1O (configuration not stated)	48.8	i	i	i	i	54.0
COc1ccc(C(=O)OCC(=O)c2c[nH]c3ccccc23)cc1OC	i	i	i	i	i	nt
O=C(N/N=C/c1sc(N2CCOCC2)nc1-c1ccccc1)c1cccc(S(=O)(=O)N2CCCC2)c1	46	i	i	i	i	63
CCOC(=O)Cc1csc(NC(=O)c2cccnc2)n1	i	i	i	i	i	nt
O=C(O)C1OC(Oc2cc3oc(-c4ccccc4)cc(=O)c3c(O)c2O)C(O)C(O)C1O (configuration not stated)	45	i	i	i	i	43
C[C@H]1C(c2ccccc2F)O[C@]2(C[C@H](O)c3ccccc3O2)C[C@@H]1O (some centres not stated)	nt	i	nt	nt	i	nt
COC(=O)c1cc2c(c3c4cc(F)ccc4n(S(=O)(=O)c4ccc(C)cc4)c13)C(=O)N(C)C2	nt	i	i	nt	i	nt
N#CC1=C(N)N(c2ccc(Br)cc2)C2=C(C(=O)CCC2)C1c1cccnc1 (configuration not stated)	46	i	i	i	i	i
COC(=O)[C@]12C[C@H](CC(=O)N3CCCC3)C(=O)N(Cc3ccc4c(c3)OCO4)C1=C[C@H](COCc1ccccc1)O[C@@H]2C	nt	i	i	nt	i	nt
COc1c(OC2OC(C(=O)O)C(O)C(O)C2O)cc(O)c2c(=O)cc(-c3ccccc3)oc12 (configuration not stated)	i	i	i	i	i	nt
CC(CNC(=O)[C@@H](Cc1ccccc1)NC(=O)[C@H]1O[C@@H](n2ccc(=O)[nH]c2=O)[C@H](O)[C@@H]1O)c1ccccc1 (some centres not stated)	nt	i	i	nt	i	nt
O=c1cc(-c2ccc(O)c(-c3c(O)cc(O)c4c(=O)cc(-c5ccc(O)cc5)oc34)c2)oc2cc(O)cc(O)c12	40	i	i	i	i	76
COC(=O)c1cc2c(c3c4ccccc4n(S(=O)(=O)c4ccc(C)cc4)c13)C(=O)N(C)C2	nt	i	i	nt	i	nt
